Assay results: ChEMBL document CHEMBL3120045, “Monovalent mannose-based DC-SIGN antagonists: targeting the hydrophobic groove of the receptor” (Eur J Med Chem, 2014)
pIC50, pKi: −log10 of the molar value.

How the values were obtained:
CD209 antigen [1] = target: T1, CD209 antigen (Homo sapiens, UniProt Q9NNX6); assay: Displacement of biotinylated HIV1 gp120 from DC-SIGN receptor carbohydrate recognition domain (unknown origin) after 2 hrs by solid-phase competitive displacement assay
T1 sequence (Q9NNX6 whole entry): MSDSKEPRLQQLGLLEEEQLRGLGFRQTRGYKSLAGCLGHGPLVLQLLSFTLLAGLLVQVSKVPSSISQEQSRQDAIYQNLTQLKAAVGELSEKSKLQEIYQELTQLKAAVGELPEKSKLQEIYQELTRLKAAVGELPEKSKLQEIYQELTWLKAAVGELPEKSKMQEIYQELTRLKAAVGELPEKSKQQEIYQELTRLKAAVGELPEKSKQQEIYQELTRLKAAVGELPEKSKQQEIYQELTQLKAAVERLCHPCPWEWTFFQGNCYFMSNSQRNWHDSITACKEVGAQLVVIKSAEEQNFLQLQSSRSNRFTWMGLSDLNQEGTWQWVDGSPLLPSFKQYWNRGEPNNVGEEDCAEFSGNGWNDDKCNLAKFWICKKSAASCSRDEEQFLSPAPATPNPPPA

CD209 antigen [2] = target: T1, CD209 antigen; assay: Antagonist activity at DC-SIGN receptor (unknown origin) assessed as inhibition of mannosylated BSA binding by SPR assay
[3] = Cytotoxicity against human DC at 50 uM after 24 hrs by propidium iodide staining-based flow cytometry
Summary of the method: (§1)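 Immature DCs, seeded after 5 days of culture at 0.5 × 10⁶ cells/ml, were treated with compounds at 50, 100 and 250 for 24 h. Cells were then harvested, stained with propidium iodide for 15 min and analysed by flow cytometry. The percentage of PI-positive cells was taken as the percentage of dead cells.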

[4] = Cytotoxicity against human DC at 250 uM after 24 hrs by propidium iodide staining-based flow cytometry; summary of the method: as §1
[5] = Cytotoxicity against human DC at 250 uM after 24 hrs by propidium iodide staining-based flow cytometry
[6] = Cytotoxicity against human DC at 100 uM after 24 hrs by propidium iodide staining-based flow cytometry; summary of the method: as §1
CD209 antigen [7] = target: T1, CD209 antigen; assay: Displacement of [125I]-Man30-BSA from DC-SIGN receptor carbohydrate recognition domain (unknown origin) after 2 hrs by gamma-counting analysis

| SMILES | pIC50 (CD209 antigen [1]) | Activity [3] | Activity [4] | Activity [5] | also measured |
| --- | --- | --- | --- | --- | --- |
| COC(=O)[C@H]1C[C@H](OCCN=[N+]=[N-])[C@@H](O[C@H]2O[C@H](CO)[C@@H](O)[C@H](O)[C@@H]2O)C[C@@H]1C(=O)OC | 2.56 |  |  |  | pIC50 (CD209 antigen [2]): 2.99 |
| [N-]=[N+]=NCCO[C@H]1C[C@H](C(=O)NCc2ccc(CO)cc2)[C@@H](C(=O)NCc2ccc(CO)cc2)C[C@@H]1O[C@H]1O[C@H](CO)[C@@H](O)[C@H](O)[C@@H]1O | 3.38 |  |  |  | pIC50 (CD209 antigen [2]): 3.49 |
| N#Cc1ccc(C(=O)NCC(CNC(=O)c2ccc(C#N)cc2)O[C@H]2O[C@H](CO)[C@@H](O)[C@H](O)[C@@H]2O)cc1 |  | Non-toxic |  |  |  |
| O=C(NCC(CNC(=O)c1ccc2ccccc2c1)O[C@H]1O[C@H](CO)[C@@H](O)[C@H](O)[C@@H]1O)c1ccc2ccccc2c1 |  | Non-toxic | Toxic | Toxic |  |
| OC[C@H]1O[C@H](OC(COc2cccc3ccccc23)COc2cccc3ccccc23)[C@@H](O)[C@@H](O)[C@@H]1O |  | Non-toxic | Toxic | Toxic | Activity [6]: Toxic |
| COc1ccc2ccc(OCC(COc3ccc4ccc(OC)cc4c3)O[C@H]3O[C@H](CO)[C@@H](O)[C@H](O)[C@@H]3O)cc2c1 |  | Non-toxic | Toxic | Toxic | Activity [6]: Toxic |
| COc1ccc(OCC(CO[C@H]2O[C@H](CO)[C@@H](O)[C@H](O)[C@@H]2O)Oc2ccc(OC)cc2)cc1 (mixture of isomers) |  | Non-toxic |  |  |  |
| OC[C@H]1O[C@H](OCC(COc2ccc3ccccc3c2)Oc2ccc3ccccc3c2)[C@@H](O)[C@@H](O)[C@@H]1O (mixture of isomers) |  | Non-toxic | Toxic | Toxic |  |
| OC[C@H]1OC(O)[C@@H](O)[C@@H](O)[C@@H]1O (stereo partly drawn) [D-MANNOSE] |  |  |  |  | pKi (CD209 antigen [7]): 1.88 |
| C[C@H](O)[C@@H](O)[C@@H](O)[C@H](O)C=O [L-FUCOSE] | 2.53 |  |  |  | pKi (CD209 antigen [7]): 2.17 |
